Assay results published in ChEMBL document CHEMBL4665630, “Synthesis and biological evaluation of anthraquinone derivatives as allosteric phosphoglycerate mutase 1 inhibitors for cancer treatment” (Eur J Med Chem, 2019).
pIC50: −log10 of the molar value.

Tests used:
[1] = target: Phosphoglycerate mutase 1 (Homo sapiens, UniProt P18669); experiment: Inhibition of human recombinant PGAM1 by measuring decrease in OD by enzyme based assay
Method in brief: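 C-terminal His6-tagged PGAM1, Ni-NTA purified, 4.6 nM, preincubated with inhibitor in DMSO; coupled enolase/pyruvate kinase M2/LDH system in 100 mM Tris-HCl, 100 mM KCl, 5 mM MgCl2, 1 mM ADP, 0.2 mM NADH, 4 mM 3PG; NADH loss read at 340 nm. Counter-screen without PGAM1 using 4 mM 2PG. Mean ± s.d., n=3.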

NCI-H1299 = experiment: Antiproliferative activity against human H1299 cells assessed as reduction in cell viability measured after 72 hrs by MTT assay; format: functional, cell-based; conditions: NCI-H1299, 72 h
Method in brief: (§1)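 Cells grown in RPMI-1640 (H1299, PC9) or F-12K (A549) with 10% FBS and penicillin/streptomycin; 2000 H1299 or A549 or 1000 PC9 cells per well, attached 24 h, exposed to inhibitor 72 h; MTT 0.5 mg/mL for 4 h, absorbance at 570 nm; mean ± s.d., n=3.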

A549 = experiment: Antiproliferative activity against human A549 cells assessed as reduction in cell viability measured after 72 hrs by MTT assay; format: functional, cell-based; conditions: A549, 72 h; method in brief: as §1
PC-9 = experiment: Antiproliferative activity against human PC-9 cells assessed as reduction in cell viability measured after 72 hrs by MTT assay; format: functional, cell-based; conditions: PC-9, 72 h; method in brief: as §1

Chain of Phosphoglycerate mutase 1 (P18669 whole entry): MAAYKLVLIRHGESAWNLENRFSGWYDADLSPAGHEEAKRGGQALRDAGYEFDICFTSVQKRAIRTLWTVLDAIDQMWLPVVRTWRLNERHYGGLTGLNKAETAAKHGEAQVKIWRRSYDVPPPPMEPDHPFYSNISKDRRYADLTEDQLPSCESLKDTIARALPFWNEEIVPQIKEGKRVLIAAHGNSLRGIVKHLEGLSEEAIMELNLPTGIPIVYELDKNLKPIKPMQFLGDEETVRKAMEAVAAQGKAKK

Row | SMILES | pIC50 [1] | pIC50 (NCI-H1299) | pIC50 (A549) | pIC50 (PC-9)
1 | O=C1c2ccccc2C(=O)c2c1cc(NS(=O)(=O)c1ccc(N3CCCCC3)cc1)c(O)c2O | 6.48 | 5.00 | 5.20 | 5.52
2 | O=C1c2ccccc2C(=O)c2c1cc(NS(=O)(=O)c1ccc(F)c(C(F)(F)F)c1)c(O)c2O | 6.20 | 4.65 |  | 
3 | CCCCS(=O)(=O)Nc1cc2c(c(O)c1O)C(=O)c1ccccc1C2=O | 5.69 | 4.41 |  | 
4 | CS(=O)(=O)Nc1cc2c(c(O)c1O)C(=O)c1ccccc1C2=O | 5.27 | 4.55 |  | 
5 | O=C1c2ccccc2C(=O)c2c1cc(NS(=O)(=O)C1CCCCC1)c(O)c2O | 5.76 | 4.66 |  | 
6 | O=C1c2ccccc2C(=O)c2c1cc(NS(=O)(=O)c1ccc(Cl)c(C(F)(F)F)c1)c(O)c2O | 6.26 | 4.89 | 4.67 | 4.76
7 | O=C1c2ccccc2C(=O)c2c1cc(NS(=O)(=O)c1ccccc1)c(O)c2O | 5.82 | 4.67 |  | 
8 | COc1ccc(S(=O)(=O)Nc2cc3c(c(O)c2O)C(=O)c2ccccc2C3=O)cc1OC | 5.55 | 4.57 |  | 

Results, then the molecule that gave them:

Row | pIC50 [1] | pIC50 (NCI-H1299) | pIC50 (A549) | pIC50 (PC-9) | SMILES
9 | 6.44 | 5.11 | 4.60 | 4.80 | Cc1ccc(S(=O)(=O)Nc2cc3c(c(O)c2O)C(=O)c2ccccc2C3=O)cc1
10 | 5.59 | 4.99 | 5.04 | 4.94 | CC1CC(C)CN(c2ccc(S(=O)(=O)Nc3cc4c(c(O)c3O)C(=O)c3ccccc3C4=O)cc2)C1 (stereo not given)
11 | 7.01 | 5.34 | 4.95 | 4.94 | O=C1c2ccccc2C(=O)c2c1cc(NS(=O)(=O)c1ccc(C3CCCCC3)cc1)c(O)c2O
12 | 6.08 | 4.59 |  |  | O=C1c2ccccc2C(=O)c2c1cc(NS(=O)(=O)c1cccs1)c(O)c2O
13 | < 5.00 |  |  |  | CN(C)S(=O)(=O)Nc1cc2c(c(O)c1O)C(=O)c1ccccc1C2=O
